Consider 4 molecules from ChEMBL document CHEMBL3244044, “Synthesis and antitumor activity of halogen-substituted 4-(3,3-dimethyl-1-triazeno)quinolines” (J Med Chem, 1978).

Structures are written as SMILES.

In data set [1] the test system is Mus musculus. Description: Toxicity in mouse B16 cells allografted mouse at 70 mg/kg, ip qd for 9 days. In kind it is organism-based. Also noted: dose 70 mg/kg, route intraperitoneal. Conditions: in vivo, 216 h. The procedure, abridged: (§1)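 Mice bearing B16 melanoma, dosed ip once daily for 9 days from 24 h after tumor implantation. Toxicity is recorded as the average body weight change at the end of drug treatment.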

For data set [2], the system named is Mus musculus. Description: Toxicity in mouse L1210 cells allografted mouse at 90 mg/kg, ip qd for 9 days. In kind it is organism-based. On the set-up: dose 90 mg/kg, route intraperitoneal. Conditions: in vivo, 216 h. The procedure, abridged: (§2)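 NCI protocol. Groups of five to ten mice were inoculated intraperitoneally with about 10^6 tumor cells. Drug was given ip once daily for 9 consecutive days, starting 24 h after tumor implantation, over a range of dose levels. Toxicity was read as the average body weight change at the end of drug treatment.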

Data set [3] has as its system Mus musculus. Description: Toxicity in mouse P388 cells allografted mouse at 80 mg/kg, ip qd for 9 days. To be noted: in vivo, 216 h. On the set-up: dose 80 mg/kg, route intraperitoneal. In kind it is organism-based. A digest of the protocol: as §2
Data set [4] has as its system Mus musculus. Description: Toxicity in mouse L1210 cells allografted mouse at 70 mg/kg, ip qd for 9 days. Also noted: dose 70 mg/kg, route intraperitoneal. In kind it is organism-based. To be noted: in vivo, 216 h. A digest of the protocol:
(§3)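 Groups of five to ten mice were inoculated ip with about 10^6 L1210 cells and dosed once daily for 9 consecutive days beginning 24 h post-implantation. Toxicity was taken as the average body weight change at the end of drug treatment.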

For data set [5], the system named is L1210. Description: Antitumor activity against mouse L1210 cells allografted mouse assessed as host survival at 90 mg/kg, ip qd for 9 days relative to control. In kind it is functional. Conditions: route intraperitoneal. A digest of the protocol:
(§4)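 NCI protocol: groups of five to ten mice inoculated ip with approximately 10^6 P-388 or L1210 cells. Drug given over a range of dose levels starting 24 h after implantation, once daily for 9 consecutive days. Survival expressed as %T/C = (average survival of treated)/(average survival of control) × 100.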

The test system of data set [6] is B16. Description: Antitumor activity against mouse B16 cells allografted mouse assessed as host survival at 116.7 mg/kg, ip qd for 9 days relative to control. The class given is functional. To be noted: route intraperitoneal. The procedure, abridged:
(§5)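 B16 melanoma-bearing mice given drug ip once daily for 9 days, starting 24 h after tumor implantation. Read-out is average survival in days, expressed as %T/C = (average survival of treated mice)/(average survival of control mice) × 100.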

The test system of data set [7] is L1210. Description: Antitumor activity against mouse L1210 cells allografted mouse assessed as host survival at 80 mg/kg, ip qd for 9 days relative to control. In kind it is functional. To be noted: route intraperitoneal. A digest of the protocol:
as §4

The subject of data set [8] is B16. Description: Antitumor activity against mouse B16 cells allografted mouse assessed as host survival at 42 mg/kg, ip qd for 9 days relative to control. To be noted: route intraperitoneal. The class given is functional. The procedure, abridged:
as §5

Data set [9] concerns Mus musculus. Description: Toxicity in mouse P388 cells allografted mouse at 90 mg/kg, ip qd for 9 days. The class given is organism-based. On the set-up: dose 90 mg/kg, route intraperitoneal. Conditions: in vivo, 216 h. A digest of the protocol: as §2
Data set [10] concerns Mus musculus. Description: Toxicity in mouse B16 cells allografted mouse at 42 mg/kg, ip qd for 9 days. To be noted: in vivo, 216 h. The class given is organism-based. Also noted: dose 42 mg/kg, route intraperitoneal. The procedure, abridged: as §1
For data set [11], the system named is L1210. The data set is described as follows: Antitumor activity against mouse L1210 cells allografted mouse assessed as host survival at 70 mg/kg, ip qd for 9 days relative to control. The class given is functional. Conditions: route intraperitoneal. A digest of the protocol: as §4
Data set [12] has as its system Mus musculus. Description: Toxicity in mouse B16 cells allografted mouse at 116.7 mg/kg, ip qd for 9 days. Conditions: in vivo, 216 h. The class given is organism-based. Also noted: dose 116.7 mg/kg, route intraperitoneal. A digest of the protocol: as §1
Data set [13] concerns P388. Description: Antitumor activity against mouse P388 cells allografted mouse assessed as host survival at 80 mg/kg, ip qd for 9 days relative to control. The class given is functional. Conditions: route intraperitoneal. The procedure, abridged: as §4
In data set [14] the test system is Mus musculus. The data set is described as follows: Toxicity in mouse L1210 cells allografted mouse at 80 mg/kg, ip qd for 9 days. The class given is organism-based. On the set-up: dose 80 mg/kg, route intraperitoneal. To be noted: in vivo, 216 h. The procedure, abridged:
as §2

For data set [15], the system named is P388. Description: Antitumor activity against mouse P388 cells allografted mouse assessed as host survival at 70 mg/kg, ip qd for 9 days relative to control. In kind it is functional. Conditions: route intraperitoneal. A digest of the protocol:
as §4

Data set [16] deals with Mus musculus. Description: Toxicity in mouse P388 cells allografted mouse at 70 mg/kg, ip qd for 9 days. The class given is organism-based. Also noted: dose 70 mg/kg, route intraperitoneal. Conditions: in vivo, 216 h. The procedure, abridged: as §2
Data set [17] deals with P388. The data set is described as follows: Antitumor activity against mouse P388 cells allografted mouse assessed as host survival at 90 mg/kg, ip qd for 9 days relative to control. The class given is functional. To be noted: route intraperitoneal. The procedure, abridged: as §4
The subject of data set [18] is B16. Description: Antitumor activity against mouse B16 cells allografted mouse assessed as host survival at 70 mg/kg, ip qd for 9 days relative to control. The class given is functional. Conditions: route intraperitoneal. The procedure, abridged:
as §5

Data set [19] concerns P388. Description: Antitumor activity against mouse P388 cells allografted mouse assessed as host survival at 20 mg/kg, ip qd for 9 days relative to control. The class given is functional. To be noted: route intraperitoneal. A digest of the protocol:
as §4

For data set [20], the system named is Mus musculus. Description: Toxicity in mouse P388 cells allografted mouse at 50 mg/kg, ip qd for 9 days. The class given is organism-based. Also noted: dose 50 mg/kg, route intraperitoneal. To be noted: in vivo, 216 h. A digest of the protocol:
as §2

Data set [21] has as its system Mus musculus. The data set is described as follows: Toxicity in mouse L1210 cells allografted mouse at 30 mg/kg, ip qd for 9 days. In kind it is organism-based. On the set-up: dose 30 mg/kg, route intraperitoneal. To be noted: in vivo, 216 h. A digest of the protocol:
as §3

Data set [22] concerns P388. The data set is described as follows: Antitumor activity against mouse P388 cells allografted mouse assessed as host survival at 40 mg/kg, ip qd for 9 days relative to control. In kind it is functional. Conditions: route intraperitoneal. A digest of the protocol:
as §4

Data set [23] deals with Mus musculus. Description: Toxicity in mouse L1210 cells allografted mouse at 40 mg/kg, ip qd for 9 days. Also noted: dose 40 mg/kg, route intraperitoneal. To be noted: in vivo, 216 h. The class given is organism-based. A digest of the protocol:
as §3

Data set [24] concerns P388. The data set is described as follows: Antitumor activity against mouse P388 cells allografted mouse assessed as host survival at 50 mg/kg, ip qd for 9 days relative to control. The class given is functional. Conditions: route intraperitoneal. A digest of the protocol:
as §4

Data set [25] concerns P388. The data set is described as follows: Antitumor activity against mouse P388 cells allografted mouse assessed as host survival at 30 mg/kg, ip qd for 9 days relative to control. Conditions: route intraperitoneal. The class given is functional. The procedure, abridged:
as §4

For data set [26], the system named is Mus musculus. Description: Toxicity in mouse P388 cells allografted mouse at 40 mg/kg, ip qd for 9 days. The class given is organism-based. Also noted: dose 40 mg/kg, route intraperitoneal. Conditions: in vivo, 216 h. The procedure, abridged:
as §2

The nature of data set [27]: Binding affinity to synthetic melanin at 5.8 mg/100 mL after 15 mins by UV-spectroscopic analysis. In kind it is physicochemical. To be noted: 0.25 h. The procedure, abridged: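 Synthetic melanin was made from DL-Dopa with tyrosinase in 0.1 M phosphate pH 6.6 at 37 °C for 4 h. Melanin suspension (1.1 mg dry weight) was mixed with phosphate buffer (0.05 M, pH 6.4, 5% Me2SO), water, and 1 mL of drug solution (5.8 mg/100 mL). The mixture was shaken 15 min at room temperature and filtered. Unbound drug in the filtrate was measured by UV against a drug-free blank.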

The test system of data set [28] is Mus musculus. Description: Toxicity in mouse P388 cells allografted mouse at 20 mg/kg, ip qd for 9 days. The class given is organism-based. On the set-up: dose 20 mg/kg, route intraperitoneal. To be noted: in vivo, 216 h. A digest of the protocol:
as §2

For data set [29], the system named is L1210. The data set is described as follows: Antitumor activity against mouse L1210 cells allografted mouse assessed as host survival at 40 mg/kg, ip qd for 9 days relative to control. In kind it is functional. To be noted: route intraperitoneal. A digest of the protocol: as §4
Data set [30] relates to L1210. The data set is described as follows: Antitumor activity against mouse L1210 cells allografted mouse assessed as host survival at 30 mg/kg, ip qd for 9 days relative to control. In kind it is functional. To be noted: route intraperitoneal. The procedure, abridged: as §4
Data set [31] has as its system Mus musculus. Description: Toxicity in mouse P388 cells allografted mouse at 30 mg/kg, ip qd for 9 days. In kind it is organism-based. Also noted: dose 30 mg/kg, route intraperitoneal. Conditions: in vivo, 216 h. A digest of the protocol:
as §2

Data set [32] relates to L1210. The data set is described as follows: Antitumor activity against mouse L1210 cells allografted mouse assessed as host survival at 20 mg/kg, ip qd for 9 days relative to control. The class given is functional. Conditions: route intraperitoneal. A digest of the protocol: as §4
In data set [33] the test system is Mus musculus. The data set is described as follows: Toxicity in mouse L1210 cells allografted mouse at 20 mg/kg, ip qd for 9 days. To be noted: in vivo, 216 h. In kind it is organism-based. Also noted: dose 20 mg/kg, route intraperitoneal. The procedure, abridged:
as §3

The T/C is the ratio of treated to control. For `CN(C)/N=N\c1ccnc2c(I)cccc12`, the Activity is given as -1.5% with Mus musculus [1]; -7% in the data set on Mus musculus [2]; -2.4% in the data set on Mus musculus [3]; 7.7% with Mus musculus [4]; -1.6% with Mus musculus [9]; -1.3% with Mus musculus [10]. The Activity is given as -4.6% in the data set on Mus musculus [12], -6.9% with Mus musculus [14] and 8.2% in the data set on Mus musculus [16]. Further, the T/C in the data set with L1210 [5] is 139%; in the data set on B16 [6], 92%; in the data set with L1210 [7], 129%; with B16 [8] it was 97%; with L1210 [11], 127%; in the data set with P388 [13] it was 120%. Besides, the T/C is 120% with P388 [15], 116% in the data set with P388 [17] and 99% in the data set with B16 [18]. Moreover, the results for the Survival with B16 [6], in the data set with B16 [8] and with B16 [18] were 19.3 days, 20 days and 20.8 days, respectively.
As to `CN(C)/N=N\c1ccnc2ccc(Br)cc12`, the T/C in the data set with P388 [19] stood at 123%; in the data set with P388 [22] it was 111%; with P388 [24] it was 131%; with P388 [25], 127%; with L1210 [29], 154%; in the data set on L1210 [30], 150%. In addition, the Activity in the data set on Mus musculus [20] is -8.9%; in the data set on Mus musculus [21], -1%; in the data set with Mus musculus [23], -5.8%; in the data set with Mus musculus [26] it was -3.5%; in data set [27], 55.3%; in the data set on Mus musculus [28], 18%.
For `CN(C)/N=N\c1ccnc2cc(Cl)ccc12`, the Activity in the data set on Mus musculus [31] is reported as -16.3%; in the data set on Mus musculus [21], -1%; in the data set with Mus musculus [26] it was -22.6%; with Mus musculus [33], 5.1%; in data set [27], 48%. Also, the T/C with P388 [22] is reported as 119%; with L1210 [32] it was 154%; in the data set with P388 [25] it was 137%; in the data set with L1210 [30] it was 152%.
Regarding `CN(C)/N=N\c1ccnc2cc(Br)ccc12`, the Activity in the data set on Mus musculus [31] is on record as -2.4%; with Mus musculus [20], -15.1%; in the data set with Mus musculus [21], 10%; in the data set on Mus musculus [23], -2.8%; in the data set on Mus musculus [26], -8.9%; in [27], 57.3%. The T/C in the data set on P388 [22] stood at 133%; in the data set on P388 [24], 125%; in the data set on P388 [25], 133%; with L1210 [29], 141%; with L1210 [30], 129%.
